For one assay, the system named is HL-60. Nature of the assay: Antiproliferative activity against human HL60 cells after 48 hrs by MTT assay. In kind it is functional, cell-based. The following applies: HL-60, 48 h.
Assay [1] is described as follows: Antiproliferative activity against human T cells after 48 hrs by MTT assay. In kind it is cell-based. The following applies: T-cell. In a few lines:
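Healthy-donor PBMC (Ficoll-hypaque) activated 2 days with CD2/CD3/CD28-loaded anti-biotin beads, then expanded 2–4 days with 20 U/mL IL-2. Cells plated at 0.2 × 10^6 cells/mL in complete RPMI with varied compound concentrations for 48 h at 37 °C; MTT 2 h, SDS/DMF lysis overnight, absorbance 570 nm. Triplicate, mean reported.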

Assay [2] is described as follows: Antiinflammatory activity in human neutrophils assessed as inhibition of PMA-induced superoxide production after 20 mins by WST1 assay. In kind it is functional, cell-based. As to conditions: Neutrophil.

As to `Cc1ccc(S(=O)(=O)C2=C(S(=O)(=O)c3ccc(C)cc3)C(=O)c3ncccc3C2=O)cc1`, the values for the half-inhibitory concentration (IC50) (in the assay on HL-60; in assay [1]; in assay [2]) were 61.6 µM, 40.5 µM and greater than 200 µM, respectively.

Turning to `O=C1C(Cl)=C(NCCBr)C(=O)c2ncccc21`, the 50% inhibitory concentration (IC50) with HL-60 was 1.2 µM; in assay [1] it was 2.5 µM; in assay [2] it was 20.7 µM.

With `O=C1C(NCCCl)=C(Cl)C(=O)c2ncccc21`, the 50% inhibitory concentration (IC50) was determined as 1.62 µM in the assay with HL-60, 2.29 µM in assay [1] and 37 µM in assay [2].

As for `O=C1C(Cl)=C(NCCCl)C(=O)c2ncccc21`, the results for the IC50 (in the assay with HL-60; in assay [1]; in assay [2]) were 1.94 µM, 2.27 µM and 31 µM, respectively.

Consider `Cc1ccc2c(n1)C(=O)C(Cl)=C(NCCBr)C2=O`, for which the IC50 in the assay with HL-60 came to 1.3 µM; in assay [1] it was 2.23 µM; in assay [2], 34.2 µM.

As to `Cc1ccc2c(n1)C(=O)C(NCCBr)=C(Cl)C2=O`, the values for the IC50 (in the assay on HL-60; in assay [1]; in assay [2]) were 1.21 µM, 1.59 µM and 73.2 µM, respectively.

Regarding `CNC1=C(SC)C(=O)c2cccnc2C1=O`, the IC50 in the assay on HL-60 is 7.92 µM; in assay [1], 7.57 µM; in assay [2], greater than 200 µM.

Take `CNC1=C(Sc2ccccc2)C(=O)c2ncccc2C1=O`: the IC50 with HL-60 was 8.03 µM; in assay [1] it was 12.2 µM; in assay [2] it was greater than 150 µM.

In the case of `CNC1=C(Sc2ccccc2)C(=O)c2cccnc2C1=O`, the half-inhibitory concentration (IC50) in the assay on HL-60 was 5.88 µM; in assay [1], 6.91 µM; in assay [2] it was 92.8 µM.

For the molecule `CNC1=C([S+](C)[O-])C(=O)c2ncccc2C1=O` (stereo not drawn), the values for the 50% inhibitory concentration (IC50) (in the assay with HL-60; in assay [1]; in assay [2]) were 12.1 µM, 11.8 µM and greater than 200 µM, respectively.

For `Cc1ccc2c(n1)C(=O)C(Cl)=C(Cl)C2=O`, the figures for the IC50 (in the assay with HL-60; in assay [1]; in assay [2]) were 18.7 µM, 44.9 µM and 3.4 µM, respectively.

On to `O=C1c2cccnc2C(=O)C2SCCNC12` (stereo not drawn), for which the IC50 is 4.24 µM with HL-60, 5.88 µM in assay [1] and greater than 200 µM in assay [2].

For the molecule `O=C1C2=C(NCCS2)C(=O)c2ncccc21`, the IC50 with HL-60 is 3.52 µM; in assay [1] it was 6.02 µM; in assay [2], greater than 200 µM.

For the molecule `C[S+]([O-])C1=C(N)C(=O)c2cccnc2C1=O` (stereo not drawn), the half-maximal inhibitory concentration (IC50) is 1.3 µM with HL-60, 1.93 µM in assay [1] and greater than 200 µM in assay [2].

As to `CNC1=C(Cl)C(=O)c2cccnc2C1=O`, the half-maximal inhibitory concentration (IC50) in the assay on HL-60 is 4.3 µM; in assay [1] it was 5.21 µM; in assay [2], 41.1 µM.

Regarding `CSC1=C(N)C(=O)c2cccnc2C1=O`, the half-maximal inhibitory concentration (IC50) with HL-60 is 7.64 µM; in assay [1], 8.32 µM; in assay [2], greater than 150 µM.

With `CNC1=C(SC)C(=O)c2ncccc2C1=O`, the IC50 in the assay with HL-60 is 3.44 µM; in assay [1], 19.5 µM; in assay [2], greater than 200 µM.

Regarding `CSC1=C(SC)C(=O)c2ncccc2C1=O`, the IC50 was determined as 1.23 µM in the assay on HL-60, 1.69 µM in assay [1] and 0.11 µM in assay [2].

Take `O=C1C(NCCBr)=C(Cl)C(=O)c2ncccc21`: the results for the IC50 (in the assay with HL-60; in assay [1]; in assay [2]) were 1.65 µM, 2.56 µM and 20 µM, respectively.

On to `O=C1C(NC(c2ccccc2)c2ccccc2)=C(Cl)C(=O)c2ncccc21`, for which the IC50 in the assay with HL-60 came to 2.45 µM; in assay [1] it was 2.59 µM; in assay [2], 33.9 µM.

For `CNC1=C(Cl)C(=O)c2ncccc2C1=O`, the figures for the concentration for half-maximal inhibition (IC50) (with HL-60; in assay [1]; in assay [2]) were 2.45 µM, 3.56 µM and 78.9 µM, respectively.

On to `CNC1=C([S+](C)[O-])C(=O)c2cccnc2C1=O` (stereo not drawn), for which the IC50 is 33.2 µM in the assay with HL-60, 13.4 µM in assay [1] and greater than 200 µM in assay [2].

`CS(=O)(=O)C1=C(N)C(=O)c2cccnc2C1=O`: the results for the concentration for half-maximal inhibition (IC50) (in the assay on HL-60; in assay [1]; in assay [2]) were 4.53 µM, 19.3 µM and greater than 200 µM, respectively.

With `Cc1ccc(S(=O)(=O)C2=C(Cl)C(=O)c3ncccc3C2=O)cc1`, the IC50 with HL-60 is 38.1 µM; in assay [1], 35.5 µM; in assay [2], greater than 200 µM.

As for `O=C1C(Sc2ccccc2)=C(Sc2ccccc2)C(=O)c2ncccc21`, the figures for the IC50 (with HL-60; in assay [1]; in assay [2]) were 3.68 µM, 7.77 µM and 24.8 µM, respectively.

Consider `Oc1c(Sc2ccccc2)c(Sc2ccccc2)c(O)c2ncccc12`, for which the concentration for half-maximal inhibition (IC50) is 6.95 µM in the assay with HL-60, 10 µM in assay [1] and 2.3 µM in assay [2].

For the origin of these results see ChEMBL document CHEMBL1157933, “The anti-cancer, anti-inflammatory and tuberculostatic activities of a series of 6,7-substituted-5,8-quinolinequinones” (Bioorg Med Chem, 2010).
